Mcl1 Noxa PPI – Mcl-1/Noxa interaction inhibition; hit rate 1.5% among 220,000; AID 1022; TR-FRET Mcl-1/Noxa peptide binding, 2 h; inhibition, % at 21.7 µM;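 active = compounds that cut the protein-peptide binding signal by more than 50% relative to plate controls in a single-dose test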;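 also: His-tagged Mcl-1 with rhodamine Noxa BH3 peptide and terbium anti-His antibody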
Mcl1 Bid PPI – Mcl-1/Bid interaction inhibition; Q07820; TR-FRET Mcl-1/Bid-Dy647 peptide binding, 1536-well; inhibition, % at 21.7 µM; hit rate 0.97% among 220,000;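 active = compounds that cut the binding signal by more than half at the single screening dose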;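 also: His-tagged Mcl-1 with europium anti-His antibody binding Bid BH3 peptide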
14-3-3 Bad PPI – disrupts binding of bovine 14-3-3 zeta to phospho-Bad peptide; P63103; TR-FRET 14-3-3zeta/Dy647-pBad peptide displacement, 1 h; inhibition, % at 21.7 µM; hit rate 0.71% among 220,000;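 active = inhibition above about 70%, limit read from the data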
Target sequence (P63103 whole entry, looked up): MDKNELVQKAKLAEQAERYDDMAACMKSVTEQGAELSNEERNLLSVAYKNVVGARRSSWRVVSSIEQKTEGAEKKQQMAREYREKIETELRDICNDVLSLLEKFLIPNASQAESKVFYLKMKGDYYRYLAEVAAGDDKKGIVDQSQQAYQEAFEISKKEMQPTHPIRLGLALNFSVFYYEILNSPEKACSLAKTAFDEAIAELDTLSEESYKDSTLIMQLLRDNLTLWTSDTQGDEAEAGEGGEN
Hck-Nef inh – human Hck-Nef kinase inhibition. inhibition, % at 20 µM. P08631. Recombinant Hck-YEEI plus Nef, Z-Lyte FRET kinase assay. hit rate 0.68% among 220,000;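 active = Hck-Nef kinase inhibition above about 50%, limit read from the data; inactive = inhibition below that limit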
Target sequence (P08631 whole entry, looked up): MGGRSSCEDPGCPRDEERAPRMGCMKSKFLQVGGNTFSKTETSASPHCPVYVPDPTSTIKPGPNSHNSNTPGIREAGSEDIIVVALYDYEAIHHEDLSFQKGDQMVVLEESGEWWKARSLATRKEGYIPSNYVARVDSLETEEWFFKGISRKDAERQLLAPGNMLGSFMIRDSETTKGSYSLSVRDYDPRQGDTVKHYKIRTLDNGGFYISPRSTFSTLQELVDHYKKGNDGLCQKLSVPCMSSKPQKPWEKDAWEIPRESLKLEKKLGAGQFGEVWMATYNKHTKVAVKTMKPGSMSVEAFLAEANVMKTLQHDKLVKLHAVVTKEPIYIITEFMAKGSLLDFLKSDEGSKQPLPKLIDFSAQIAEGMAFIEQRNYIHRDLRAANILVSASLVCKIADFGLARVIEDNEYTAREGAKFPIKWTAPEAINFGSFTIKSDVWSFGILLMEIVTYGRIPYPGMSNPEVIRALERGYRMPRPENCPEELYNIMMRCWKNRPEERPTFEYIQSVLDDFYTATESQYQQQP
Calb biofilm kill – mixtures killing C. albicans biofilm. hit rate 0.02% among 120,000. inhibition, % at 7.6 µM. C. albicans biofilm persisters + clotrimazole, fluorescence viability; primary screen in compound mixtures of four per well. AID 1242;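 active = inhibition above 30.3% in the primary screen of four-compound pools, then above 30% when the compound was retested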;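 also: compounds exposed to preformed 24 h biofilms for 48 h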
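Probe or stimulus – Clotrimazole 50 µg/mL co-treatment · System – C. albicans biofilms · Schedule – 24 h biofilm formation, then 48 h compound exposure, 37 °C · Evaluation – percent inhibition of biofilm viability · Technique – 2-h Alamar Blue fluorescence, 535/590 nm excitation/emission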
Mcl-1 Bim block – human Bim-Mcl-1 interaction inhibition | Q07820 | AID 1009 | Bead-based flow cytometry, Bim peptide-Mcl-1 binding | inhibition, % at 10 µM | hit rate 0.1% among 190,000; in the data active = inhibition above about 40%
Each line names hits and unclear results; the compound was inactive in the other large screens; [ ] = remark or other dose. Hits are enriched below; roughly 3.2% of the tested compounds scored in any of these assays.

NC(N)=NN=C1CCCCCCCCCCC1	none (no result: Mcl-1 Bim block)
NS(=O)(=O)c1ccc(NC(=O)Cc2c(F)cccc2Cl)cc1	none
c1ccc(CSc2nnc([C@@H]3CCCN3)o2)cc1	none (no result: Calb biofilm kill)
COc1ccc(/C=C(\C#N)C(=O)Nc2cc(C)c(Cl)cc2OC)cc1O	Mcl1 Noxa PPI 71 (no result: Mcl-1 Bim block)
CCCCSc1nnc(NC(=O)CCc2ccccc2)s1	none (no result: Calb biofilm kill)
CN(Cc1cccc(-n2cccn2)c1)C(=O)CCc1nnc(C2CCCCC2)o1	none
Cc1ccc(S(=O)(=O)N2CCCCC2)cc1NC(=O)Cn1c(=O)cnc2ccccc21	none
CCCC(c1nnnn1C1CCCC1)N1CCN(c2ccccc2F)CC1 (stereo not drawn)	14-3-3 Bad PPI 81.5 (no result: Calb biofilm kill)
Cn1nc(-c2ccc(Cl)cc2)c2cc(C(=O)NCCN3CCOCC3)sc21	Mcl1 Bid PPI 94.0 (no result: Calb biofilm kill)
CCSc1nnc(NC(=O)C(Cc2ccccc2)n2cccc2)s1 (stereo not drawn)	Mcl1 Bid PPI 64 (no result: Calb biofilm kill)
CC(=O)Nc1ccc(C)c(NC(=S)Nc2ccc(F)cc2)c1	none (no result: Mcl-1 Bim block)
Cc1cc(-c2csc(N)n2)c(C)n1C	none (no result: Calb biofilm kill)
O=C(CCC(=O)N/N=C/c1cc(Cl)cc(Cl)c1O)NCc1ccccc1	none
O=[N+]([O-])c1ccc2nc(SCc3cn4cc(Cl)ccc4n3)[nH]c2c1	Mcl1 Noxa PPI 51
O=C(/C=C/c1ccncc1)c1ccc(NC(=O)c2ccccc2F)cc1	Mcl1 Bid PPI 52
Cn1cc(/C=C/C(=O)c2ccccc2)c2ccccc21	14-3-3 Bad PPI 91 (no result: Mcl-1 Bim block)
Cc1nn(C)cc1/C=C1\SC(=S)NC1=O	none (no result: Calb biofilm kill)
Cc1ccc(-n2c(=O)c(C#N)cc3c(=O)n4ccccc4nc32)cc1	Hck-Nef inh 93.9
CS(=O)(=O)c1cc([N+](=O)[O-])c(Sc2nc3ccccc3[nH]2)c([N+](=O)[O-])c1	14-3-3 Bad PPI 87 (no result: Calb biofilm kill)
CCOc1ccc(/C=N/n2cc(-c3ccccc3)[nH]c2=S)cc1	Mcl1 Noxa PPI 52.8
CC(=O)c1cccc(NC(=O)COC(=O)COc2c(Cl)cc(Cl)c3ccc(C)nc23)c1	none
COc1ccc(N2C(=O)CC(NC34CC5CC(CC(C5)C3)C4)C2=O)c(OC)c1 (stereo not drawn)	Mcl1 Bid PPI 57.4 (no result: Calb biofilm kill)
C=CCN(CC=C)C(=S)NC(=O)Cc1cccc2ccccc12	Mcl1 Noxa PPI 62
COc1ccccc1NC(=O)CN(Cc1ccco1)C(=O)c1cc2ccccc2o1	none
COC(=O)Nc1ccc(S(=O)(=O)NCc2ccccn2)cc1	Mcl1 Noxa PPI 82
CCN1CCN(C(c2cccs2)C(C)NS(=O)(=O)c2ccc(Br)cc2)CC1 (stereo not drawn)	none (no result: Calb biofilm kill)
COc1cc(CNc2ccc(N3CCCC3)cc2)cc(Cl)c1OC	Mcl1 Noxa PPI 72.1
CN(C)c1ccc(CN(C(=O)c2ccc(Cl)c([N+](=O)[O-])c2)C2CCS(=O)(=O)C2)cc1 (stereo not drawn)	none (no result: Mcl-1 Bim block)
COCCn1nnnc1C(c1ccccc1)N1CCN(C)CC1 (stereo not drawn)	14-3-3 Bad PPI 72 (no result: Calb biofilm kill)
CCOC(=O)c1sc(NC(=O)CSc2n[nH]c(-c3ccc(Cl)cc3Cl)n2)c(C#N)c1C	none (no result: Calb biofilm kill)
COC(=O)c1ccc(/C=C(\C#N)c2nc3ccccc3s2)cc1	Mcl1 Noxa PPI 59, Mcl1 Bid PPI 59 (no result: Calb biofilm kill)
CCCCn1c(=O)[nH]c(=O)c2c1nc(-c1ccc3ccccc3c1)n2CC	none
COc1ccc(N(C(=O)Cc2cccs2)C(C(=O)NC2CCCCC2)c2cccn2C)cc1 (stereo not drawn)	14-3-3 Bad PPI 90.2 (no result: Calb biofilm kill)
CC1CCC(C(C)C)C(OCC(O)CN2CCN(Cc3ccccc3)CC2)C1 (stereo not drawn)	14-3-3 Bad PPI 73.8 (no result: Calb biofilm kill)
COC(=O)/C(=N/Nc1ccc(C)cc1)N1CCCc2ccccc21	none
CC(C)CCC(CCN1CCCC1)c1ccc2c(c1)OCO2 (stereo not drawn)	Mcl1 Noxa PPI 75.1 (no result: Mcl-1 Bim block)
COc1ccc(-n2cnnc2SCC(=O)Nc2cc(C)on2)cc1	none
Cc1ccc(NC(=O)C(=O)NCc2ccc(/C=C(/C#N)C(=O)NCc3cccnc3)o2)cc1C	Mcl1 Bid PPI 95.2
Oc1ccccc1Nc1nc(NCc2ccccc2)c2ccccc2n1	Mcl1 Noxa PPI 59.1
O=C(N/N=C/c1ccc(Br)s1)c1ccccc1[N+](=O)[O-]	none (no result: Calb biofilm kill)
Cc1ccc(C=Nc2cc([N+](=O)[O-])ccc2C)s1	none
CCN1CCN(Cc2ccc(OC)c(OCc3ccccc3)c2)CC1	none (no result: Calb biofilm kill)
O=C(NC(=S)Nc1ccccc1N1CCOCC1)c1cccs1	none
CC(C)(C)C(=O)COC(=O)c1cc(-c2ccncc2)nc2ccccc12	none
CC1=CC(C)(C)Nc2ccc(C)cc21	14-3-3 Bad PPI 81 (no result: Calb biofilm kill)
O=S(=O)(Nc1cc(Sc2cccc3cccnc23)c(O)c2ccccc12)c1ccc(F)cc1	Mcl1 Noxa PPI 51.1
COC(=O)CNC(=O)c1ccc(NS(=O)(=O)c2cc([N+](=O)[O-])ccc2Cl)cc1	none (no result: Mcl-1 Bim block)
CCN(CC)S(=O)(=O)c1ccc(OCCNS(C)(=O)=O)cc1	none
COc1ccc(/C=C/C(=O)NC(=S)Nc2ccc(S(=O)(=O)Nc3cc(OC)ncn3)cc2)cc1	none
COc1cc(NC(=O)c2cc(C)nc3ccccc23)cc(OC)c1OC	none
COCCn1c(-c2ccc(-c3ccc([N+](=O)[O-])cc3Br)o2)nc2c1c(=O)[nH]c(=O)n2CC(C)C	none
CC(C)Cc1cc(-c2ccco2)c(C#N)c(N)n1	Mcl-1 Bim block 48.0 (no result: Calb biofilm kill)
Cc1cccc(-n2c(SCC(=O)Nc3nnc(C)s3)nnc2-c2ccoc2C)c1	Mcl1 Bid PPI 67 (no result: Calb biofilm kill)
CCOc1ccc(C(=O)N/N=C/c2c(C)[nH]c(=O)[nH]c2=O)cc1	none (no result: Mcl-1 Bim block)
COc1ccc(Cn2c(-c3ccccc3)nc3c(c(=O)c4ccccc4n3C)c2=O)cc1	none
O=C(Nc1ccc(F)cc1)c1ccc(-n2ccnc2)nc1	14-3-3 Bad PPI 86.4 (no result: Calb biofilm kill)
COC(=O)c1ccc(COc2ccc(/C=N/Nc3nc(C)cc(=O)[nH]3)cc2)cc1	Mcl1 Noxa PPI 54.8 (no result: Mcl-1 Bim block)
CC(C)CC(=O)Nc1nnc(SCC(=O)NCc2ccc3c(c2)OCO3)s1	none
FC(F)Oc1ccc(-n2cc(-c3ccc(Cl)cc3)[n+]3c2CCCCC3)cc1	none (no result: Mcl-1 Bim block)
CC(C)CCNC(=O)C12CN(Cc3ccccc3)CC1C(c1ccc([N+](=O)[O-])cc1)=NO2 (stereo not drawn)	none (no result: Calb biofilm kill)
COc1ccc(CCN(C)S(=O)(=O)c2ccc(Cl)nc2)cc1OC	none
N#CCCN(C(=O)COc1ccc(F)cc1Br)c1ccccc1F	none
CCOC(=O)c1cc(C(=O)OCC)c(=O)[nH]c1C	none
COc1ccc(C(=O)Nc2ccc(S(=O)(=O)Nc3cc(C)nc(C)n3)cc2)c(OC)c1	Mcl1 Noxa PPI 62.9 (no result: Calb biofilm kill)
Cc1nc2ncnn2c(C)c1CCC(=O)Nc1ccc(S(=O)(=O)N2CCCCCC2)cc1	Mcl1 Bid PPI 52.2 (no result: Calb biofilm kill)
O=C(CSc1nnc2c(n1)[nH]c1ccccc12)NCc1ccco1	Mcl1 Noxa PPI 73.3
O=c1c(-c2cnn(-c3ccccc3)c2)coc2cc(O)ccc12	Mcl1 Noxa PPI 57.4
O=C(CN1CCC(n2nnc3cc(F)ccc32)CC1)NCCc1nc2ccccc2[nH]1	none (no result: Calb biofilm kill)
CCCc1cc(=O)[nH]c(SCC(=O)c2c(C)[nH]c3ccccc23)n1	Mcl1 Bid PPI 76.2 (no result: Mcl-1 Bim block)
Fc1ccc(CSc2ccc(-c3ccco3)nn2)cc1	Mcl1 Bid PPI 61

Source: PubChem
